From ChEMBL document CHEMBL2021799, “Exploring the interplay of physicochemical properties, membrane permeability and giardicidal activity of some benzimidazole derivatives” (Eur J Med Chem, 2012)
In brackets after ≈: the same amount, converted by molar mass.

How the values were obtained:
Giardia intestinalis [1] = assay: Antiparasitic activity against Giardia duodenalis IMSS:0989 after 48 hrs; assay type: functional, organism-based; details: IMSS:0989, 48 h
Summary of the method: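 G. duodenalis trophozoites grown in modified TYI-S-33 with 10% calf serum and bovine bile. 5 × 10⁴ trophozoites incubated 48 h at 37 °C with increasing compound concentrations; DMSO-treated trophozoites as negative control. An aliquot was then subcultured 48 h in fresh drug-free medium, trophozoites counted, and IC50 obtained by Probit analysis.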

Caco-2 [2] = assay: Apparent permeability from apical to basolateral side of human Caco2 cells at 100 uM up to 90 mins; details: caco-2, 1.5 h
[3] = Aqueous solubility of the compound
Caco-2 [4] = assay: Apparent permeability from basolateral to apical side of human Caco2 cells at 100 uM up to 90 mins; details: caco-2, 1.5 h
Caco-2 [5] = assay: Influx ratio of permeability from basolateral to apical side over apical to basolateral side in human Caco2 cells at 100 uM up to 90 mins; details: caco-2, 1.5 h
[6] = Lipophilicity, logkw of the compound by RP-HPLC analysis
[7] = Distribution coefficient, log D of the compound; details: octanol/water
Caco-2 [8] = assay: Efflux ratio of permeability from apical to basolateral side over basolateral to apical side in human Caco2 cells at 100 uM up to 90 mins; details: caco-2, 1.5 h
Giardia intestinalis [9] = assay: Ratio of metronidazole IC50 to compound IC50 for Giardia duodenalis IMSS:0989; assay type: functional
[10] = aqueous medium, not specified further

| SMILES | IC50 (Giardia intestinalis [1]) | Papp (Caco-2 [2]) | solubility [3, 10] | Papp (Caco-2 [4]) | Ratio (Caco-2 [5]) | logKw [6] | log1/S ([3]; buffer) | logD [7] | Ratio (Caco-2 [8]) | solubility ([3]; buffer) | Ratio IC50 (Giardia intestinalis [9]) |
| --- | --- | --- | --- | --- | --- | --- | --- | --- | --- | --- | --- |
| O=C(O)c1ccc2nc(C(F)(F)F)[nH]c2c1 | 0.172 µM | 0.57 ×10⁻⁶ cm/s | 0.189 µg/mL (≈ 0.819 µM) | 0.74 ×10⁻⁶ cm/s | – | – | – | – | – | – | – |
| COC(=O)c1ccc2[nH]c(C(F)(F)F)nc2c1 | 1.19 µM | 32.7 ×10⁻⁶ cm/s | 0.555 µg/mL (≈ 2.27 µM) | 23 ×10⁻⁶ cm/s | 1.42 | 1.94 | 5.64 | 3.52 | 0.7 | – | – |
| Cn1c(N)nc2cc(Cl)ccc21 | 0.242 µM | 5.21 ×10⁻⁶ cm/s | – | 9.57 ×10⁻⁶ cm/s | 0.54 | 3.19 | 9.12 | 4.95 | 1.83 | 0.0001 µg/mL (≈ 0.000551 µM) | – |
| Cn1c(C(F)(F)F)nc2cc(C(=O)O)ccc21 | 2.77 µM | 9.83 ×10⁻⁶ cm/s | 10.9 µg/mL (≈ 44.6 µM) | 7.25 ×10⁻⁶ cm/s | 1.35 | 1.47 | 4.35 | 2.98 | 0.74 | – | – |
| Cn1c(C(F)(F)F)nc2ccc(C(=O)O)cc21 | 0.33 µM | 5.09 ×10⁻⁶ cm/s | 98.7 µg/mL (≈ 404 µM) | 4.65 ×10⁻⁶ cm/s | 1.09 | 1.13 | 3.39 | 3.7 | 0.91 | – | – |
| COC(=O)c1ccc2c(c1)nc(C(F)(F)F)n2C | 2.45 µM | 26.7 ×10⁻⁶ cm/s | 0.281 µg/mL (≈ 1.09 µM) | 23.9 ×10⁻⁶ cm/s | 1.11 | 2.05 | 5.96 | 3.65 | 0.89 | – | – |
| COC(=O)c1ccc2nc(C(F)(F)F)n(C)c2c1 | 3.82 µM | 39.2 ×10⁻⁶ cm/s | 0.0859 µg/mL (≈ 0.333 µM) | 21.8 ×10⁻⁶ cm/s | 1.8 | 2.24 | 6.47 | 3.86 | 0.55 | – | – |
| CCN(CC)C(=O)COC(=O)c1ccc2c(c1)nc(C(F)(F)F)n2C | 0.133 µM | 21.9 ×10⁻⁶ cm/s | 0.0401 µg/mL (≈ 0.112 µM) | 11 ×10⁻⁶ cm/s | 1.99 | 2.4 | 6.94 | 4.06 | 0.5 | – | – |
| CCN(CC)C(=O)COC(=O)c1ccc2nc(C(F)(F)F)n(C)c2c1 | 0.47 µM | 15.4 ×10⁻⁶ cm/s | 0.0572 µg/mL (≈ 0.16 µM) | 13 ×10⁻⁶ cm/s | 1.17 | 2.29 | 6.62 | 2.81 | 0.84 | – | – |
| CNC(=O)c1ccc2[nH]c(C(F)(F)F)nc2c1 | 0.32 µM | – | 87.8 µg/mL (≈ 361 µM) | – | – | 1.21 | 3.6 | 2.68 | – | – | – |
| CNC(=O)c1ccc2nc(C(F)(F)F)n(C)c2c1 | 0.211 µM | 14.6 ×10⁻⁶ cm/s | 29.6 µg/mL (≈ 115 µM) | 8.98 ×10⁻⁶ cm/s | 1.62 | 1.33 | 3.93 | 3.92 | 0.61 | – | – |
| CSc1nc2ccccc2n1C | 0.033 µM | 7.12 ×10⁻⁶ cm/s | 1.14 µg/mL (≈ 6.39 µM) | 9.57 ×10⁻⁶ cm/s | 0.74 | 1.78 | 5.19 | 3.33 | 1.34 | – | – |
| Cn1c(S)nc2ccccc21 | 0.018 µM | 8.14 ×10⁻⁶ cm/s | 36 µg/mL (≈ 219 µM) | 14.5 ×10⁻⁶ cm/s | 0.56 | 1.23 | 3.65 | 2.7 | 1.78 | – | 67 |
| Cn1c(S)nc2ccc(Cl)cc21 | 0.02 µM | 14.1 ×10⁻⁶ cm/s | 0.588 µg/mL (≈ 2.96 µM) | 27.2 ×10⁻⁶ cm/s | 0.51 | 1.9 | 5.59 | 3.47 | 1.93 | – | 27 |
| CSc1nc2ccc(Cl)cc2n1C | 0.122 µM | – | – | – | – | – | – | – | – | – | – |
| Cc1nc2cc(Cl)c(Cl)cc2n1C | 0.055 µM | 7.98 ×10⁻⁶ cm/s | 0.0716 µg/mL (≈ 0.333 µM) | 11.2 ×10⁻⁶ cm/s | 0.71 | 2.24 | 6.47 | 3.86 | 1.4 | – | – |
| Cc1nc2ccccc2n1C | 0.089 µM | 9.03 ×10⁻⁶ cm/s | 5790 µg/mL (≈ 39600 µM) | 10.2 ×10⁻⁶ cm/s | 0.88 | 0.42 | 1.4 | 1.77 | 1.13 | – | – |
| CSc1nc2cc(Cl)ccc2n1C | 0.028 µM | 7.59 ×10⁻⁶ cm/s | 0.0172 µg/mL (≈ 0.0809 µM) | 14.2 ×10⁻⁶ cm/s | 0.53 | 2.46 | 7.09 | 4.11 | 1.87 | – | – |
| Cn1c(S)nc2cc(Cl)ccc21 | 0.045 µM | 6.92 ×10⁻⁶ cm/s | 3.79 µg/mL (≈ 19.1 µM) | 9.57 ×10⁻⁶ cm/s | 0.72 | 1.61 | 4.71 | 3.14 | 1.38 | – | 61 |
| Cc1nc2ccc(Cl)cc2n1C | 0.044 µM | – | – | – | – | – | – | – | – | – | – |
| FC(F)(F)c1nc2ccccc2[nH]1 | – | – | 0.992 µg/mL (≈ 5.33 µM) | – | – | 1.8 | 5.27 | 3.36 | – | – | – |
| Cn1c(C(F)(F)F)nc2ccc(Cl)cc21 | – | – | 0.033 µg/mL (≈ 0.141 µM) | – | – | 2.37 | 6.85 | 4.02 | – | – | – |
| FC(F)(F)c1nc2cc(Cl)c(Cl)cc2[nH]1 | – | – | 0.0025 µg/mL (≈ 0.0098 µM) | – | – | 2.78 | 8 | 4.49 | – | – | – |
| Cn1c(C(F)(F)F)nc2cc(Cl)ccc21 | – | – | 0.0412 µg/mL (≈ 0.176 µM) | – | – | 2.33 | 6.75 | 3.98 | – | – | – |
| CCCSc1ccc2nc(NC(=O)OC)[nH]c2c1 [ALBENDAZOLE] | – | 3.14 ×10⁻⁶ cm/s | 0.75 µg/mL (≈ 2.83 µM) | 1.99 ×10⁻⁶ cm/s | 1.35 | 1.95 | 5.55 | 3.83 | 0.74 | – | – |
| c1ccc2[nH]cnc2c1 [BENZIMIDAZOLE] | 137 µM | – | 7600 µg/mL (≈ 64400 µM) | – | – | 0.27 | 1.45 | 1.37 | – | – | – |
| COC(=O)Nc1nc2ccccc2[nH]1 [CARBENDAZIM] | – | – | – | – | – | 0.9 | 1.89 | 1.49 | – | 2441 µg/mL (≈ 12800 µM) | – |
| COC(=O)Nc1nc2ccc(Sc3ccccc3)cc2[nH]1 [FENBENDAZOLE] | 0.056 µM | – | 0.025 µg/mL (≈ 0.0835 µM) | – | – | 2.44 | 7.07 | 3.93 | – | – | – |
| COC(=O)Nc1nc2ccc(C(=O)c3ccccc3)cc2[nH]1 [MEBENDAZOLE] | 0.055 µM | 5.15 ×10⁻⁶ cm/s | – | 4.34 ×10⁻⁶ cm/s | – | 1.68 | – | 3.73 | – | – | – |
| CC(C)NCC(O)COc1cccc2ccccc12 (centres undefined) [PROPRANOLOL] | – | – | – | 37.9 ×10⁻⁶ cm/s | 1.27 | – | – | – | 0.78 | – | – |
